Bioassay records: PubChem BioAssay, several laboratories
PKD1 kinase inh – PKD1 (human) kinase inhibition; Q15139; PKD1 kinase fluorescence polarization assay; inhibition, % (concentration not given with the values); 200,000 tested, 0.056% active; AID 797; in the data active means inhibition above about 50%
KCC2 mod – modulates chloride dependent transport by human KCC2; Q9H2X9; KCC2 cells, thallium flux FluoZin-2 fluorescence; B-score of Tl+ flux slope (higher = more flux/activation; lower = inhibition) at 10 µM; 190,000 tested, 2.2% active; AID 1456;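 active means thallium flux slope and its plate-corrected score both differing from the plate sample mean at a set confidence after two filtering rounds, in either direction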;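 further: slope of fluorescence scaled to starting intensity during 10 to 20 s after thallium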
Rad51 HR inh – blocks human Rad51 in homologous recombination | hRad51 DNA strand exchange, fluorescence dequenching | inhibition, % at 10 µM | 200,000 tested, 0.085% active;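 active means inhibition above 40% at the single screening dose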;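 further: 0% = DMSO control wells and 100% = blanks with heterologous ssDNA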
Target sequence (Q06609 whole entry, looked up): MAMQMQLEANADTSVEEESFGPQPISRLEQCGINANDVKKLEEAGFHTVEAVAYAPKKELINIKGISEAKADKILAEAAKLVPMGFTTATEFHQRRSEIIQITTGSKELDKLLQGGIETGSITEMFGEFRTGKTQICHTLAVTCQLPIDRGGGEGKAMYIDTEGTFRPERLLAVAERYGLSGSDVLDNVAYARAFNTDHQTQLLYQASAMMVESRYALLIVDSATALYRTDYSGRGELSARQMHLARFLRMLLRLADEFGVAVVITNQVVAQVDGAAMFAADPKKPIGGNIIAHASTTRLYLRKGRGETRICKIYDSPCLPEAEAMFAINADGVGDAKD
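Material: Human Rad51 nucleoprotein filaments preassembled on unlabelled ssDNA | Also added: Labelled 47-mer dsDNA for strand exchange | Dosing: Single dose, 10 µM final compound | Schedule: 30-min compound preincubation and 15-min exchange, both room temperature | Technique: Fluorescence dequenching at 485/520 nm | Measure: Percent inhibition relative to plate controls and blanks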
ROMK primary – modulators of human ROMK potassium channel; Tet-inducible ROMK, thallium flux fluorescence; actives lie on both sides; B-score at 10 µM; 130,000 tested, 2% active; AID 1918;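 active means signal ratio slope over the read window, or its plate-corrected B-score, at least 3 SD from the plate mean, either direction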;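 further: B-score of the F/F0 ratio slope over 7 to 12 s after thallium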
Target sequence (P48048 whole entry, looked up): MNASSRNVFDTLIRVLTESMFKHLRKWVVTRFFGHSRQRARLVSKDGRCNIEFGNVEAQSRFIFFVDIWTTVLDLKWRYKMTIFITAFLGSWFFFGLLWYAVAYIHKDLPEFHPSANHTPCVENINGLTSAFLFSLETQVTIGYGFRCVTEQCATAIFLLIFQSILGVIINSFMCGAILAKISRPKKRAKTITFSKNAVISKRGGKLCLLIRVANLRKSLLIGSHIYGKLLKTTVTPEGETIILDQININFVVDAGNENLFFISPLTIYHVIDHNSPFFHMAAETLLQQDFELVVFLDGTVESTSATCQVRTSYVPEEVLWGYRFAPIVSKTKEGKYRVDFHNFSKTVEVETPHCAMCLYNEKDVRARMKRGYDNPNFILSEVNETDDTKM
KCC2 sec1 – confirmation of human KCC2 transport modulators; normalised thallium flux (F/F0 slope) at 10 µM; 3,700 tested, 15% active; shares compounds with KCC2 mod; HEK293-KCC2, thallium flux, FluoZin2 fluorescence; active compounds read high;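 active means thallium flux slope above the same plate's solvent-only control mean plus 3 SD; inconclusive means the two replicate wells disagree; inactive means no significant difference from solvent-only control wells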
KCC2 bumet counter – thallium flux despite bumetanide block in KCC2 cells, secondary assay 3; shares compounds with KCC2 mod; HEK293-KCC2 + bumetanide/ouabain, thallium flux FluoZin2; active compounds read high; normalized thallium flux at 10 µM; 3,700 tested, 49% active;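 active means thallium entry rate above the same plate's blocked-transporter control wells by more than 3 SD; inconclusive means the two repeat wells disagree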;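 further: raw slope of fluorescence over initial fluorescence between 10 and 20 s after thallium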
KCC2 sec2 – confirmation of human KCC2 transport modulators; shares compounds with KCC2 mod; HEK293-KCC2, thallium flux FluoZin2 fluorescence; actives lie on both sides; F/F0 rise rate, 10–20 s post-thallium; normalized thallium flux at 10 µM; 3,700 tested, 23% active; AID 1715;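 active means thallium flux slope more than 3 SD above or below the plate's solvent-only control mean, mostly below; inconclusive means the two repeat wells disagreed; inactive means no significant shift from solvent-only controls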;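 further: raw slope with 0.1% DMSO as baseline and bumetanide as block control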
HEK293 Tl flux – counter-screen for KCC2 modulators: effect in parental HEK293 cells. shares compounds with KCC2 mod. thallium flux FluoZin2, ouabain; baseline-ratio fluorescence slope, 10–20 s after thallium. thallium flux rate (normalised fluorescence) at 10 µM. 3,700 tested, 46% active;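 active means thallium flux rate significantly above the same plate's solvent-only control wells, beyond their mean plus 3 SD; inconclusive means the two replicate wells gave conflicting results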
KCC2 retest ouab – confirmation of human KCC2 modulators with ouabain | shares compounds with KCC2 mod | HEK293-KCC2, thallium flux FluoZin2 fluorescence; bidirectional: low = inhibitor, high = activator | raw Tl+ flux slope (below DMSO = inhibition, above = activation) at 10 µM | 3,700 tested, 48% active;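 active means thallium flux slope beyond 3 SD from same-plate DMSO control mean in most replicates, usually higher, sometimes lower; inconclusive means repeat tests gave conflicting results; inactive means no significant difference from controls in most replicates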;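 further: slope of initial-normalized fluorescence between seconds 10 and 20 after thallium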
HEK293 Tl flux2 – parental HEK flux effect, counter-screen 2. shares compounds with KCC2 mod. HEK293 parental, thallium flux FluoZin-2 fluorescence slope. thallium flux slope at 10 µM. 3,700 tested, 33% active;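 active means thallium flux slope above the same plate's solvent-control mean plus 3 SD in both duplicate wells; inconclusive means duplicate wells that disagreed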;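 further: run without ouabain in cells lacking the KCC2 cotransporter; slope of fluorescence scaled to its starting value between 10 and 20 s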
Numbers without * were called inactive; i = inactive; u = inconclusive; x = no result shown. An excerpt weighted towards active compounds, which were near 3% of everything screened.

SMILES	PKD1 kinase inh	KCC2 mod	Rad51 HR inh	ROMK primary	KCC2 sec1	KCC2 bumet counter	KCC2 sec2	HEK293 Tl flux	KCC2 retest ouab	HEK293 Tl flux2
COc1ccc(CC(=O)NNC(=O)COc2ccc(Br)cc2C)cc1OC	-19.5	0.624	x	0.312	x	x	x	x	x	x
CCOC(=O)c1ccc(NC(=O)CSc2nc(C)cc(=O)[nH]2)cc1	16.8	x	-1.2	-0.0225	0.00663	0.00428	0.0323	0.00683	0.0185	0.0092
Cc1cccc(-n2c(O)c(/C=N/NC(=O)c3ccccc3Cl)c3ccccc3c2=O)n1	-4.9	-0.235	0.1	x	x	x	x	x	x	x
Cc1n[nH]c(=S)n1/N=C/c1cccc(OCc2ccccc2)c1	-1.6	16.2*	-0.7	0.319	0.0174	0.0268*	0.0335	0.014*	0.0225*	0.0163*
COC(=O)c1ccccc1NC(=O)CSc1ccc(C)cc1	-2.3	-4.3*	-0.3	-1.22	0.00829	u	0.0331	0.00626	0.0204	0.0105
CCOC(=O)c1c(C)[nH]c(C(=O)N2CCN(c3ccc(OC)cc3)CC2)c1C	3.4	0.105	-6.7	-0.301	x	x	x	x	x	x
O=C1CSC(c2cccs2)N1c1ccccc1 (stereo not given)	4.5	0.497	2.1	x	x	x	x	x	x	x
CCCCn1c(SCC(=O)NCc2ccccc2)nc2ccc(N3CCOCC3)cc2c1=O	-3.1	3.99*	4.3	0.0056	0.00705	0.016*	0.0343	0.0112*	u	u
C(=N\Nc1nc(-c2ccccc2)cs1)/c1ccco1	3.6	-4.34*	-9.6	x	0.00904	0.00526	u	0.00858	0.0153*	0.012
Cc1cc2sc3ccccc3c(=O)c2c(C)c1O	-0.6	0.606	16.1	0.474	x	x	x	x	x	x
NC(N)=NS(=O)(=O)c1ccc(NC(=S)NC(=O)c2ccc3c(c2)OCO3)cc1	1.4	1.41	0.0	0.0423	x	x	x	x	x	x
CC[n+]1c(/C=C/C=C/N(C(C)=O)c2ccccc2)sc2cc(OC)ccc21	-23.1	-1.84	-176.3	-0.974	x	x	x	x	x	x
O=C(Nc1nc2c(Cl)cccc2s1)c1ccc(Br)o1	-5.8	x	-2.1	x	u	0.0267*	0.0326	0.0342*	0.0309*	0.0136*
O=S(=O)(NCc1csc(-c2cccs2)n1)c1cccs1	x	-4.11	x	x	x	x	x	x	x	x
Cc1onc(-c2ccccc2)c1CNS(=O)(=O)c1ccccc1[N+](=O)[O-]	x	0.144	8.7	x	x	x	x	x	x	x
O=C1S/C(=C\c2ccc(N3CCOCC3)o2)C(=O)N1Cc1ccc(F)cc1	-19.8	x	i	x	x	x	x	x	x	x
N=C1C(c2ccccc2)=C(O)CN1c1cccc2ccccc12	-3.1	0.828	-0.1	x	x	x	x	x	x	x
Cc1ccc(NC(=O)c2ccc(OC(=O)COc3ccc(Cl)cc3C)cc2)cc1	-1.8	0.463	9.7	1.43	x	x	x	x	x	x
CCOC(=O)c1ccc(NC(=O)c2nn(CC)cc2Br)cc1	7.1	-1.23	-0.8	x	x	x	x	x	x	x
CCOC(=O)c1cccc(NC(=S)NCc2ccc(C)cc2)c1	0.3	0.49	x	-1.09	x	x	x	x	x	x
CCOC(=O)N1CCC(=NNC(=O)Cn2ccc(C(F)(F)F)n2)CC1	-3.0	-0.0162	-0.3	0.362	x	x	x	x	x	x
Cc1cc(C(=O)NC(=S)Nc2ccccc2N2CCCC2)ccc1[N+](=O)[O-]	-7.1	2.28	-14.2	x	x	x	x	x	x	x
CCCCCCCC(=O)NN=C1CCN(Cc2ccccc2)CC1	-13.0	-0.686	3.6	x	x	x	x	x	x	x
O=C(N/N=C/C(Br)=C/c1ccccc1)c1n[nH]c2c1CCC2	-4.2	x	7.3	1.87	0.00775	0.00663	0.0282	0.00702	u	0.00988
CCOc1ccc2nc(N3C(=O)/C(=C/c4ccc(Cl)cc4)NC3=S)sc2c1	0.4	18.8*	-18.4	x	0.00725	0.0455*	0.0493*	0.0628*	0.0483*	0.0466*
SMILES	PKD1 kinase inh	KCC2 mod	Rad51 HR inh	ROMK primary	KCC2 sec1	KCC2 bumet counter	KCC2 sec2	HEK293 Tl flux	KCC2 retest ouab	HEK293 Tl flux2
CC1Cc2ccccc2N1C(=O)CSc1nnc(CNc2ccccc2)o1 (stereo not given)	-0.7	x	-1.4	x	0.00686	0.00464	0.0226*	0.00768	0.013*	0.0101
CC(C)CNC(=O)c1ccc(NC(=O)c2cccs2)cc1	-9.9	-0.102	8.4	x	x	x	x	x	x	x
CC(C)n1nc(C(=O)Nc2nc3ccccc3[nH]2)c2ccccc2c1=O	-2.9	-3.97*	-9.2	0.496	0.0146	0.00369	0.0246*	u	0.0135	0.00882
Cc1ccccc1-n1c(C)cc(/C=C2/C(=N)N3C(c4ccccc4)=CSC3=NC2=O)c1C	-13.1	-0.0267	-33.5	x	x	x	x	x	x	x
O=C(NC(=S)Nc1ccccc1N1CCOCC1)c1ccc(-c2ccccc2F)o1	x	15.1*	4.9	x	0.0112	0.0283*	0.0369	0.0336*	0.0307*	0.0122
CCc1ccc(-n2c(=O)c3c(C)c(C(=O)N(C)C)sc3n(CC(=O)NCc3ccco3)c2=O)cc1	7.2	3.8*	-4.9	-0.0505	0.0163	0.00455	0.0295	0.00761	0.0168	0.01
Oc1c(I)cc(I)c2cccnc12	-2.9	77.9*	1.5	x	0.0107	0.0779*	0.037	0.0439*	0.0842*	0.0132*
O=C(NC(=O)c1ccc(Cl)cc1)OC1CCCCC1	-1.7	0.0743	1.6	-0.0315	x	x	x	x	x	x
O=C(OCCCc1ccncc1)c1ccc(S(=O)(=O)N2CCOCC2)cc1	-10.7	x	-0.6	-1.86	0.00954	0.0183*	0.0335	0.0109*	0.0222	0.0114*
Cc1ccc(/C=C(\CCC(=O)O)c2nc3ccccc3s2)cc1[N+](=O)[O-]	-11.7	-6.9*	12.7	0.323	0.00567	0.00477	0.0216*	0.00583*	0.01*	u
CCOC(=O)c1ccc(NC(=S)NC(=O)c2nn(CC)cc2Br)cc1	-8.7	5.96*	1.6	0.779	0.0109	0.00974*	0.0339	0.00916*	0.0249	0.0118*
O=C(COc1ccc(Cl)cc1Cl)N1CCCC1	-0.2	-0.22	x	-0.518	x	x	x	x	x	x
COc1ccccc1C(=O)NNC(=O)c1sccc1-n1cccc1	-4.0	x	-16.1	0.013	u	0.0456*	0.0483*	0.0397*	0.0504*	0.0396*
O=c1cnnc(SCc2ccc([N+](=O)[O-])cc2)[nH]1	-6.0	-0.105	-0.4	0.781	x	x	x	x	x	x
COc1ccc(NC(=O)COc2ccc(/C=N/NC(=O)c3cccnc3)cc2OC)cc1	-7.4	0.0254	3.3	x	x	x	x	x	x	x
CCCCNC(=O)C(=O)NCCCn1ccnc1	4.7	0.378	-4.2	0.429	x	x	x	x	x	x
COc1ccc(N2CCN(c3nc4c(c(=O)[nH]c(=O)n4C)n3CCCc3ccccc3)CC2)cc1	x	x	x	-0.663	x	x	x	x	x	x
